One data set has as its system HUVEC. In words: Cytotoxicity against HUVEC. Type of data set: cell-based. The conditions noted are these: human.
The target of another data set is T1, Heparanase (Homo sapiens, UniProt Q9Y251).
T1 sequence (Q9Y251 whole entry): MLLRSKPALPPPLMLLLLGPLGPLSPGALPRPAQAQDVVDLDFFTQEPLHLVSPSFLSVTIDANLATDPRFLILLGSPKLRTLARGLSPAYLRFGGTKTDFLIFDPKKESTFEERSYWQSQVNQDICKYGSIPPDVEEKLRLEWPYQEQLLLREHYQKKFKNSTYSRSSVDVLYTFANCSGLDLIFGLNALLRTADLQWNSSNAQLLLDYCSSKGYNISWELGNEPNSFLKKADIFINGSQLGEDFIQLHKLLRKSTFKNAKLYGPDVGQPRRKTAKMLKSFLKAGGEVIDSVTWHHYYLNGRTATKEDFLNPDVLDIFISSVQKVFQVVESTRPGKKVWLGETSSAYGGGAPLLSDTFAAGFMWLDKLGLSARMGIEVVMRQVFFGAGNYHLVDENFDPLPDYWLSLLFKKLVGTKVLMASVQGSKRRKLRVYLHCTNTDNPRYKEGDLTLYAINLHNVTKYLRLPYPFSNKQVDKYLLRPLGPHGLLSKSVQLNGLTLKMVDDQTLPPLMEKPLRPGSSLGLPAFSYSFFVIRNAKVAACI
In words: Inhibition of human recombinant heparanase. Summed up:
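Recombinant human heparanase assayed by ultrafiltration with 3H-labelled heparan sulfate as substrate (Km = 1.64 μM). Ki values with standard error were derived from inhibition response curves.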

The target in data set [1] is Fibroblast growth factor 2 (Homo sapiens, UniProt P09038). In words: Binding affinity to FGF2 by surface plasmon-based solution affinity assay. In a few lines:
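Surface plasmon resonance solution affinity assay on heparin-coated CM4 chips. FGF-2 binding run in HBS-EP containing 300 mM NaCl. Kd is the mean of at least duplicate measurements ± SD.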

Data set [2] deals with T2, Vascular endothelial growth factor A, long form (Homo sapiens, UniProt P15692).
T2 sequence (P15692 whole entry): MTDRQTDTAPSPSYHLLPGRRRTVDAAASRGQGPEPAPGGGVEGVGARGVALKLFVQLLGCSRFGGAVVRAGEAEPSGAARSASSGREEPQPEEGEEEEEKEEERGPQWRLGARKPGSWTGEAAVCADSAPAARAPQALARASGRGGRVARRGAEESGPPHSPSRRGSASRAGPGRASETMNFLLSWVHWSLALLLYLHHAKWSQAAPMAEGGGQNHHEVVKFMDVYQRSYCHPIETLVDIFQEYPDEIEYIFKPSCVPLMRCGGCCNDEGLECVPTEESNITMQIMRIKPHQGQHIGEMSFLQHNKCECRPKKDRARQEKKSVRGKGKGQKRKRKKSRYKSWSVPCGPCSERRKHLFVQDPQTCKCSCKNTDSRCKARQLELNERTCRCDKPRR
In words: Binding affinity to VEGF by surface plasmon-based solution affinity assay. Summed up: (§1)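 Surface plasmon resonance solution affinity assay on heparin-coated CM4 chips. Buffer: HBS-EP (10 mM HEPES pH 7.4, 150 mM NaCl, 3.0 mM EDTA, 0.005% polysorbate 20). Kd is the mean of at least duplicate measurements ± SD.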
(SPR reads the build-up and loss of mass on a sensor chip optically.)

In data set [3] the target is Fibroblast growth factor 1 (Homo sapiens, UniProt P05230). In words: Binding affinity to FGF1 by surface plasmon-based solution affinity assay. Summed up:
as §1

The subject of data set [4] is Plasma. In words: Anticoagulant activity in human plasma by heptest. Type of data set: functional. In a few lines:
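Heptest clot assay. Plasma (centrifuged 1800g, 10 min, used within 30 min) incubated with compound 2 min at 37 °C. Factor Xa added, 2 min at 37 °C, then clotting started with Recalmix; read on a ball coagulometer. Normal range 13–20 s; means of two determinations.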

For data set [5], the system named is Plasma. In words: Anticoagulant activity in human plasma assessed as activated partial thromboplastin time. Type of data set: functional. In a few lines: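 Pooled normal human plasma spiked with compound in PBS at 0.1 mg/mL (methods give a 0–100 μg/mL range); APTT elevation measured. Normal range 26–36 s. Values are means of two determinations.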

Chain of Fibroblast growth factor 1 (P05230 whole entry): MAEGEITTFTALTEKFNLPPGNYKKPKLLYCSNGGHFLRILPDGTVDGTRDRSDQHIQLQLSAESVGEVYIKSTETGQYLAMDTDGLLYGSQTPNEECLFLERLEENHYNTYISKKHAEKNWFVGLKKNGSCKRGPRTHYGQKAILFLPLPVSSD
Chain of Fibroblast growth factor 2 (P09038 143-288 limits assumed): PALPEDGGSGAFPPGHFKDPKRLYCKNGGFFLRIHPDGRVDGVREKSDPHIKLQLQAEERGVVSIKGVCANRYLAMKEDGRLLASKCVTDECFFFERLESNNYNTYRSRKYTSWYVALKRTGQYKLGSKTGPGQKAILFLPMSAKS

For `O=S(=O)([O-])OC[C@H]1O[C@H](OCCCn2cc(-c3ccccc3)nn2)[C@@H](O[C@H]2O[C@H](COS(=O)(=O)[O-])[C@@H](OS(=O)(=O)[O-])[C@H](O[C@H]3O[C@H](COS(=O)(=O)[O-])[C@@H](OS(=O)(=O)[O-])[C@H](O[C@H]4O[C@H](COS(=O)(=O)[O-])[C@@H](OS(=O)(=O)[O-])[C@H](OS(=O)(=O)[O-])[C@@H]4OS(=O)(=O)[O-])[C@@H]3OS(=O)(=O)[O-])[C@@H]2OS(=O)(=O)[O-])[C@@H](OS(=O)(=O)[O-])[C@@H]1OS(=O)(=O)[O-].[Na+].[Na+].[Na+].[Na+].[Na+].[Na+].[Na+].[Na+].[Na+].[Na+].[Na+].[Na+].[Na+]`, the 50% lethal concentration (LC50) (as a rule, the concentration lethal to half of the exposed cells or organisms) in the data set on HUVEC was greater than 100000 nM. Further, the Ki (as a rule, a measure of affinity in units of concentration, obtained from inhibition or displacement) at Heparanase is 610 nM. For the same compound, the Kd – broadly, a measure of binding affinity in units of concentration – in data set [1] is 550 nM; in data set [2], 25 nM; in data set [3], 0.36 nM.
In turn, `O=S(=O)([O-])OC[C@H]1O[C@H](OCCCCCCCCCCCCn2cc(-c3ccccc3)nn2)[C@@H](O[C@H]2O[C@H](COS(=O)(=O)[O-])[C@@H](OS(=O)(=O)[O-])[C@H](O[C@H]3O[C@H](COS(=O)(=O)[O-])[C@@H](OS(=O)(=O)[O-])[C@H](O[C@H]4O[C@H](COS(=O)(=O)[O-])[C@@H](OS(=O)(=O)[O-])[C@H](O[C@H]5O[C@H](COS(=O)(=O)[O-])[C@@H](OS(=O)(=O)[O-])[C@H](OS(=O)(=O)[O-])[C@@H]5OS(=O)(=O)[O-])[C@@H]4OS(=O)(=O)[O-])[C@@H]3OS(=O)(=O)[O-])[C@@H]2OS(=O)(=O)[O-])[C@@H](OS(=O)(=O)[O-])[C@@H]1OS(=O)(=O)[O-].[Na+].[Na+].[Na+].[Na+].[Na+].[Na+].[Na+].[Na+].[Na+].[Na+].[Na+].[Na+].[Na+].[Na+].[Na+].[Na+]` returned an LC50 with HUVEC greater than 100000 nM. For the same compound, on Heparanase, the Ki was determined as 270 nM. The values for the Kd in data set [1], in data set [2] and in data set [3] were 253 nM, 5.1 nM and 2.3 nM, respectively.
Compound `CCCCCCCCCCCCO[C@H]1O[C@H](COS(=O)(=O)[O-])[C@@H](OS(=O)(=O)[O-])[C@H](OS(=O)(=O)[O-])[C@@H]1O[C@H]1O[C@H](COS(=O)(=O)[O-])[C@@H](OS(=O)(=O)[O-])[C@H](O[C@H]2O[C@H](COS(=O)(=O)[O-])[C@@H](OS(=O)(=O)[O-])[C@H](O[C@H]3O[C@H](COS(=O)(=O)[O-])[C@@H](OS(=O)(=O)[O-])[C@H](O[C@H]4O[C@H](COS(=O)(=O)[O-])[C@@H](OS(=O)(=O)[O-])[C@H](OS(=O)(=O)[O-])[C@@H]4OS(=O)(=O)[O-])[C@@H]3OS(=O)(=O)[O-])[C@@H]2OS(=O)(=O)[O-])[C@@H]1OS(=O)(=O)[O-].[Na+].[Na+].[Na+].[Na+].[Na+].[Na+].[Na+].[Na+].[Na+].[Na+].[Na+].[Na+].[Na+].[Na+].[Na+].[Na+]` yielded an LC50 with HUVEC greater than 100000 nM. Further, on Heparanase, the inhibitory constant (Ki) is 280 nM. In the data set with Plasma [4], the Activity turned out to be 64.2 s. Further, the Kd in data set [1] is 480 nM; in data set [2] it was 12 nM; in data set [3] it was 6 nM. Besides, the Time in the data set with Plasma [5] was 125.9 s.
Turning to `CN(C)c1cccc2c(S(=O)(=O)NCCCCCCCCO[C@H]3O[C@H](COS(=O)(=O)[O-])[C@@H](OS(=O)(=O)[O-])[C@H](OS(=O)(=O)[O-])[C@@H]3O[C@H]3O[C@H](COS(=O)(=O)[O-])[C@@H](OS(=O)(=O)[O-])[C@H](O[C@H]4O[C@H](COS(=O)(=O)[O-])[C@@H](OS(=O)(=O)[O-])[C@H](O[C@H]5O[C@H](COS(=O)(=O)[O-])[C@@H](OS(=O)(=O)[O-])[C@H](OS(=O)(=O)[O-])[C@@H]5OS(=O)(=O)[O-])[C@@H]4OS(=O)(=O)[O-])[C@@H]3OS(=O)(=O)[O-])cccc12.[Na+].[Na+].[Na+].[Na+].[Na+].[Na+].[Na+].[Na+].[Na+].[Na+].[Na+].[Na+].[Na+]`, the LC50 in the data set with HUVEC is greater than 100000 nM. At Heparanase, the Ki worked out at 330 nM. Besides, the values for the Kd in data set [1], in data set [2] and in data set [3] were 130 nM, 8.9 nM and 0.2 nM, respectively.
Compound `CN(C)c1cccc2c(S(=O)(=O)NCCCO[C@H]3O[C@H](COS(=O)(=O)[O-])[C@@H](OS(=O)(=O)[O-])[C@H](OS(=O)(=O)[O-])[C@@H]3O[C@H]3O[C@H](COS(=O)(=O)[O-])[C@@H](OS(=O)(=O)[O-])[C@H](O[C@H]4O[C@H](COS(=O)(=O)[O-])[C@@H](OS(=O)(=O)[O-])[C@H](O[C@H]5O[C@H](COS(=O)(=O)[O-])[C@@H](OS(=O)(=O)[O-])[C@H](O[C@H]6O[C@H](COS(=O)(=O)[O-])[C@@H](OS(=O)(=O)[O-])[C@H](OS(=O)(=O)[O-])[C@@H]6OS(=O)(=O)[O-])[C@@H]5OS(=O)(=O)[O-])[C@@H]4OS(=O)(=O)[O-])[C@@H]3OS(=O)(=O)[O-])cccc12.[Na+].[Na+].[Na+].[Na+].[Na+].[Na+].[Na+].[Na+].[Na+].[Na+].[Na+].[Na+].[Na+].[Na+].[Na+].[Na+]` had an LC50 in the data set on HUVEC greater than 100000 nM. Moreover, the inhibitory constant (Ki) on Heparanase stood at 570 nM. Moreover, the results for the Kd in data set [1], in data set [2] and in data set [3] were 86 nM, 12.2 nM and 0.79 nM, respectively.
The corresponding values for `O=S(=O)([O-])OC[C@H]1O[C@H](OCCCCCCCCCCCCn2cc(-c3cccc4ccccc34)nn2)[C@@H](O[C@H]2O[C@H](COS(=O)(=O)[O-])[C@@H](OS(=O)(=O)[O-])[C@H](O[C@H]3O[C@H](COS(=O)(=O)[O-])[C@@H](OS(=O)(=O)[O-])[C@H](O[C@H]4O[C@H](COS(=O)(=O)[O-])[C@@H](OS(=O)(=O)[O-])[C@H](O[C@H]5O[C@H](COS(=O)(=O)[O-])[C@@H](OS(=O)(=O)[O-])[C@H](OS(=O)(=O)[O-])[C@@H]5OS(=O)(=O)[O-])[C@@H]4OS(=O)(=O)[O-])[C@@H]3OS(=O)(=O)[O-])[C@@H]2OS(=O)(=O)[O-])[C@@H](OS(=O)(=O)[O-])[C@@H]1OS(=O)(=O)[O-].[Na+].[Na+].[Na+].[Na+].[Na+].[Na+].[Na+].[Na+].[Na+].[Na+].[Na+].[Na+].[Na+].[Na+].[Na+].[Na+]` are greater than 100000 nM, 270 nM, 73 nM, 0.79 nM and 0.19 nM.
The corresponding values for `O=S(=O)([O-])OC[C@H]1O[C@H](OCCCn2cc(-c3ccccc3)nn2)[C@@H](O[C@H]2O[C@H](COS(=O)(=O)[O-])[C@@H](OS(=O)(=O)[O-])[C@H](O[C@H]3O[C@H](COS(=O)(=O)[O-])[C@@H](OS(=O)(=O)[O-])[C@H](O[C@H]4O[C@H](COS(=O)(=O)[O-])[C@@H](OS(=O)(=O)[O-])[C@H](O[C@H]5O[C@H](COS(=O)(=O)[O-])[C@@H](OS(=O)(=O)[O-])[C@H](OS(=O)(=O)[O-])[C@@H]5OS(=O)(=O)[O-])[C@@H]4OS(=O)(=O)[O-])[C@@H]3OS(=O)(=O)[O-])[C@@H]2OS(=O)(=O)[O-])[C@@H](OS(=O)(=O)[O-])[C@@H]1OS(=O)(=O)[O-].[Na+].[Na+].[Na+].[Na+].[Na+].[Na+].[Na+].[Na+].[Na+].[Na+].[Na+].[Na+].[Na+].[Na+].[Na+].[Na+]` are greater than 100000 nM, 350 nM, 83 nM, 1.4 nM and 0.1 nM.

The values above are taken from ChEMBL document CHEMBL1157543, “Synthesis and biological evaluation of polysulfated oligosaccharide glycosides as inhibitors of angiogenesis and tumor growth” (J Med Chem, 2010).
